# Measurements as given in PMC3698760 (Journal of the American Heart Association: Cardiovascular …, 2013).
# Assays:
# ABCA1 = ABCA1 (Homo sapiens, UniProt O95477); test: Probucol-inhibitable, ABCA1-specific cholesterol efflux in A172 cells; format: cell-based; settings: probucol 10 μmol/L
# Summary of the method: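 A172 glioblastoma cells, labelled with ³H-cholesterol, were held in serum-free 0.2% BSA medium with 5 μmol/L T0901317 and 5 μmol/L 9-cis-retinoic acid. Cells were exposed for 4 h to 20 μg/mL acceptor, with or without 10 μmol/L probucol. ABCA1-dependent efflux was taken as the probucol-inhibitable fraction.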
# Circular dichroism = format: physicochemical; settings: CD spectra in water, 200 to 260 nm
# Summary of the method: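 Spectra of peptides and human apoA-I (17.8 to 178 μmol/L) recorded at 25°C in a thermostatted quartz cell with 0.1 mm path length, scanning 200–260 nm. Results expressed as mean residue ellipticity (deg cm² dmol⁻¹).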
# apoE‐deficient mice [1] = test: Plasma lipid profiles by enzymatic assay, 16-week treatment; format: in vivo; settings: scrambled peptides i.p. 16 weeks, n=7; high-fat-fed apoE-deficient mice; mean±SD
# Summary of the method: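 Overnight-fasting plasma taken after 16 weeks from 19 of 23 high-fat-fed apoE−/− mice. Dosing was i.p. 3 times weekly with scrambled peptide or test peptide at 10 or 50 mg/kg per day. Total cholesterol, triglyceride and HDL cholesterol were measured by enzymatic assay; mean±SD.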
# apoE‐deficient mice [2] = test: Plasma lipoprotein profiles analyzed by HPLC, 16-week treatment; format: in vivo; settings: scrambled peptides i.p. 16 weeks, n=7, mean±SD
# Summary of the method: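 Plasma from apoE−/− mice after 16-week i.p. dosing (3 times weekly) was separated by HPLC into 20 particle-size subfractions. Each subfraction was assayed enzymatically for total cholesterol, free cholesterol, triglycerides and phospholipids; mean±SD.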
# [3] = system: apoE−/− mice fed a high‐fat diet; test: Aortic atherosclerotic lesion formation, 16-week treatment; format: in vivo; settings: scrambled FAMP i.p. 3 times per week, 16 weeks; Oil Red O; mean±SD
# Summary of the method: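 Male apoE−/− mice, bought at six weeks, fed a high-fat diet (0.5% cholesterol, 10% fat) and dosed i.p. 3 times per week for 16 weeks: test peptide at 10 or 50 mg/kg per day, or scrambled peptide. Whole aortas were then stained with Oil Red O. Lesion area was scored by image analysis as percentage of aorta from ascending aorta to abdominal bifurcation.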
# A172 human glioblastoma = test: Cellular cholesterol efflux in A172 human cells; format: cell-based; settings: 4 hours
# Summary of the method: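 A172 human glioblastoma cells were grown in DMEM with 10% FBS and antibiotics, then labelled with ³H‑cholesterol. Efflux ran in serum‑free medium with 0.2% BSA, 5 μmol/L T0901317 and 5 μmol/L 9‑cis‑retinoic acid, with or without 10 μmol/L probucol. Acceptor was human apoA‑I or test peptide at 20 μg/mL, or a molar dose series, for 4 h. n=4–5; mean±SD.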
# [4] = system: monocyte‐derived macrophages from an ABCA1‐deficient Tangier disease patient; format: cell-based, human; settings: 20 μg/mL, 4 hours, n=4
# Summary of the method: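 Peripheral blood monocyte‑derived macrophages came from a healthy volunteer and a Tangier disease patient, with ethics approval and written consent. Cells were isolated by Lymphoprep density separation and labelled with ³H‑cholesterol. Efflux was run in serum‑free 0.2% BSA medium with or without 20 μg/mL human apoA‑I or test peptide for 4 h. n=4; mean±SD.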
# Chain of ABCA1 (O95477 whole entry): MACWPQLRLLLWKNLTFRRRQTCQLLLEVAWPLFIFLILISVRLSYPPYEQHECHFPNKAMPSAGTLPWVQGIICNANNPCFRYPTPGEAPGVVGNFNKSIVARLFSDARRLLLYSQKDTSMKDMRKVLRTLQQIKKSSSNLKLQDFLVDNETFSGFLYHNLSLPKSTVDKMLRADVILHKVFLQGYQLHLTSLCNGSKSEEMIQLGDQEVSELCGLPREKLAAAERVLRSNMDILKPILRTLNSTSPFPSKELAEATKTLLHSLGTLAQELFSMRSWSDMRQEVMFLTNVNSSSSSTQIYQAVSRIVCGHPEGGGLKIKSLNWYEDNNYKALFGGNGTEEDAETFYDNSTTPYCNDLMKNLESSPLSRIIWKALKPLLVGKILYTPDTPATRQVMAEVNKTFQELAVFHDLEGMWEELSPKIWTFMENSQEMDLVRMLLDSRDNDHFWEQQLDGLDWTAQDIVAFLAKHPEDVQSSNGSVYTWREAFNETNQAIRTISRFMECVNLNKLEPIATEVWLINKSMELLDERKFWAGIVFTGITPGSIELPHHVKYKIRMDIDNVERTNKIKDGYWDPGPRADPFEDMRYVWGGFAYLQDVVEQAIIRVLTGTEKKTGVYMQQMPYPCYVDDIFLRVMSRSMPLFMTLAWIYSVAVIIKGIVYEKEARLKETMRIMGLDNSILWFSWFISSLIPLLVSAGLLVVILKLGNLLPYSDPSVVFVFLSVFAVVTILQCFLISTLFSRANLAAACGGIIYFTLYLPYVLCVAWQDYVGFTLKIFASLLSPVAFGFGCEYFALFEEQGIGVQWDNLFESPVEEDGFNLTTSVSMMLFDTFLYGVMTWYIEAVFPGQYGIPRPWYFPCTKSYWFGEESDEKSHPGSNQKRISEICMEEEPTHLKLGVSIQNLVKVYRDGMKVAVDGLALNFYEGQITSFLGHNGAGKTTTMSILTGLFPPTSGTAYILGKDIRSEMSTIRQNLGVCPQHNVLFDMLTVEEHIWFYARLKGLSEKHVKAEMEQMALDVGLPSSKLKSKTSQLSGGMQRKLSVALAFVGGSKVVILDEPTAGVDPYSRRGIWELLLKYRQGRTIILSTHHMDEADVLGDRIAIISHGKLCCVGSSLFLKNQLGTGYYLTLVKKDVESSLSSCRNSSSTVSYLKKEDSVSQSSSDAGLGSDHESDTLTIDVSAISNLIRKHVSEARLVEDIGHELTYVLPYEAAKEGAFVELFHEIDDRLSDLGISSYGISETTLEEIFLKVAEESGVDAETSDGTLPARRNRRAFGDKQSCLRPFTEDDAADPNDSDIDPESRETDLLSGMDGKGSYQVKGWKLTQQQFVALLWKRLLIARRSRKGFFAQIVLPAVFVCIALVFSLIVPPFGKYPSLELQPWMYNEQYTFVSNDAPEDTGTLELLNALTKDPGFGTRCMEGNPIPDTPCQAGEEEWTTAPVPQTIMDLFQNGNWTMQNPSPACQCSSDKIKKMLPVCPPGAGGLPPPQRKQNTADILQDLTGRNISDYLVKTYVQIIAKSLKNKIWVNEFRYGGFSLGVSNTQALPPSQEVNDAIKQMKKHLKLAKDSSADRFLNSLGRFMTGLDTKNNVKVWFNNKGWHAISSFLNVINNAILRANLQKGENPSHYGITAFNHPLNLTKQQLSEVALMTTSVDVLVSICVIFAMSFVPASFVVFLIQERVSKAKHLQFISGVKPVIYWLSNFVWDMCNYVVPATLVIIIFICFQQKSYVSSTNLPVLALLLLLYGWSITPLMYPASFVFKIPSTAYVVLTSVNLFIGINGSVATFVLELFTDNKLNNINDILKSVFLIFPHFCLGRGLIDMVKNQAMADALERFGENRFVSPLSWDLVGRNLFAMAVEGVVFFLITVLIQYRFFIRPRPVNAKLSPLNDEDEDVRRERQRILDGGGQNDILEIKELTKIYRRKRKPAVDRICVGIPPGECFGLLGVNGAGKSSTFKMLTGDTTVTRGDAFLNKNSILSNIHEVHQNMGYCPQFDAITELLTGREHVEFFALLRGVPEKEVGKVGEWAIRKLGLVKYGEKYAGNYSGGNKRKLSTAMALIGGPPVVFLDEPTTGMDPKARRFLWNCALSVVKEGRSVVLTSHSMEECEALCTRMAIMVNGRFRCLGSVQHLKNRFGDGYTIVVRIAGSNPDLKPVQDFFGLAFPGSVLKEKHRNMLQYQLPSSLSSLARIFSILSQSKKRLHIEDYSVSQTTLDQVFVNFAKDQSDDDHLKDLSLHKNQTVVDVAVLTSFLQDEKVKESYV
substance,measurement,setting,value
"Ac-DWFKAFYDKVAEKFKEAF-NH2 [L‐4F, reference compound]","percentage of probucol‐inhibitable, ABCA1‐specific cholesterol efflux",ABCA1,much more unspecific cholesterol efflux compared with FAMP5
H-ALEHLFTLSEKALKALEDLLKKLL-OH [FAMP2],α‐helical conformation (CD spectra),Circular dichroism,formed strong α‐helical conformations
"H-ATEFLHLLLLKLLKKKEDELLAYA-OH [Scrambled FAMP, reference compound]",HDL Cholesterol,apoE‐deficient mice [1],12.6 ± 4.8 mg/dL
same,Total Cholesterol,apoE‐deficient mice [1],1373.9 ± 499.2 mg/dL
same,Triglyceride,apoE‐deficient mice [1],119.9 ± 21.7 mg/dL
same,"Cholesterol, CM (>80 nm)",apoE‐deficient mice [2],106.2 ± 47.8 mg/dL
same,"Cholesterol, HDL (8 to 16 nm)",apoE‐deficient mice [2],23.0 ± 4.5 mg/dL
same,"Cholesterol, HDL Subfractions Intermediate Particles",apoE‐deficient mice [2],12.0 ± 3.4 mg/dL
same,"Cholesterol, HDL Subfractions Large Particles",apoE‐deficient mice [2],7.2 ± 1.5 mg/dL
same,"Cholesterol, HDL Subfractions Small Particles",apoE‐deficient mice [2],3.8 ± 0.5 mg/dL
same,"Cholesterol, LDL (16 to 30 nm)",apoE‐deficient mice [2],165.3 ± 25.4 mg/dL
same,"Cholesterol, VLDL (30 to 80 nm)",apoE‐deficient mice [2],423.7 ± 96.1 mg/dL
same,"Free cholesterol, CM (>80 nm)",apoE‐deficient mice [2],44.9 ± 20.5 mg/dL
same,"Free cholesterol, HDL (8 to 16 nm)",apoE‐deficient mice [2],12.5 ± 1.4 mg/dL
same,"Free cholesterol, HDL Subfractions Intermediate Particles",apoE‐deficient mice [2],5.1 ± 0.5 mg/dL
same,"Free cholesterol, HDL Subfractions Large Particles",apoE‐deficient mice [2],5.7 ± 1.1 mg/dL
same,"Free cholesterol, HDL Subfractions Small Particles",apoE‐deficient mice [2],1.7 ± 0.2 mg/dL
same,"Free cholesterol, LDL (16 to 30 nm)",apoE‐deficient mice [2],80.9 ± 10.1 mg/dL
same,"Free cholesterol, VLDL (30 to 80 nm)",apoE‐deficient mice [2],179.8 ± 35.9 mg/dL
same,"Phospholipids, CM (>80 nm)",apoE‐deficient mice [2],53.0 ± 22.3 mg/dL
same,"Phospholipids, HDL (8 to 16 nm)",apoE‐deficient mice [2],45.5 ± 10.3 mg/dL
same,"Phospholipids, HDL Subfractions Intermediate Particles",apoE‐deficient mice [2],28.1 ± 7.4 mg/dL
same,"Phospholipids, HDL Subfractions Large Particles",apoE‐deficient mice [2],12.4 ± 3.3 mg/dL
same,"Phospholipids, HDL Subfractions Small Particles",apoE‐deficient mice [2],5.0 ± 1.7 mg/dL
same,"Phospholipids, LDL (16 to 30 nm)",apoE‐deficient mice [2],133.6 ± 20.5 mg/dL
same,"Phospholipids, VLDL (30 to 80 nm)",apoE‐deficient mice [2],228.2 ± 40.0 mg/dL
same,"Triglyceride, CM (>80 nm)",apoE‐deficient mice [2],13.9 ± 7.5 mg/dL
same,"Triglyceride, HDL (8 to 16 nm)",apoE‐deficient mice [2],3.3 ± 0.8 mg/dL
same,"Triglyceride, HDL Subfractions Intermediate Particles",apoE‐deficient mice [2],1.5 ± 0.5 mg/dL
same,"Triglyceride, HDL Subfractions Large Particles",apoE‐deficient mice [2],0.6 ± 0.2 mg/dL
same,"Triglyceride, HDL Subfractions Small Particles",apoE‐deficient mice [2],1.1 ± 0.3 mg/dL
same,"Triglyceride, LDL (16 to 30 nm)",apoE‐deficient mice [2],12.3 ± 4.2 mg/dL
same,"Triglyceride, VLDL (30 to 80 nm)",apoE‐deficient mice [2],33.8 ± 7.7 mg/dL
same,relative surface area of aortic plaque lesions,[3],31.3±8.9%
H-ATEHLSTLSEKAKPALEDLLKKLL-OH [FAMP4],α‐helical conformation (CD spectra),Circular dichroism,"but not FAMP4, formed strong α‐helical conformations"
"human apoA‐I: Human apoA‐I purchased from Calbiochem, 243–amino acid major HDL protein",concentration adequate for a saturating effect on cholesterol efflux,A172 human glioblastoma; A172 cells,20 µg/mL
same,effect of ABCA1 inactivation (probucol) on peptide-mediated cholesterol efflux,"A172 human glioblastoma; probucol 10 μmol/L, 20 μg/mL",drastically inhibited
same,cholesterol efflux in Tangier disease macrophages vs healthy subject,[4],suppressed
